Activity calls are given as the source filed them. No cut-off for these calls is given here.
Columns and labels:
EZH2 (Homo sapiens) = assay: Inhibition of human N-terminal His-tagged EZH2/flag-tagged EED/SUZ12/AEBP2/RBAP48 A677G mutant (2 to end residues) expressed in baculovirus infected Sf9 insect cells using histone H3 (1 to 50 residues)-GGK as substrate after 2 hrs in presence of SAM by fluorescence assay
Pfeiffer [1] = assay: Cytotoxicity against human Pfeiffer cells assessed as decrease in cell viability after 5 days by CellTiter-Glo reagent based luminescence assay; type: functional; conditions: 120 h
[2] = Stability of the compound in rat liver microsomes; type: ADME, microsome
[3] = Stability of the compound in human liver microsomes; type: ADME, microsome
Mus musculus = assay: Toxicity in athymic nude mouse xenografted with human Pfeiffer cells assessed as body weight loss at 10 to 100 mg/kg, po qd administered for 20 days measured twice per week; type: organism-based; conditions: in vivo, 480 h
Pfeiffer [4] = assay: Antitumor activity against human Pfeiffer cells xenografted in athymic nude mouse assessed as tumor growth inhibition at 100 mg/kg, po qd administered for 20 days measured twice per week; type: functional
In short: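 Pfeiffer xenografts were grown to about 150-200 mm³ before dosing. The compound was given orally once daily for 20 days at the dose in each line (10, 30 or 100 mg/kg), with a reference EZH2 inhibitor dosed at 100 mg/kg. Tumor growth inhibition was expressed as percent reduction in tumor size.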

CCN(c1cc2oc(C)cc2c(C(=O)NCc2c(C)cc(C)[nH]c2=O)c1C)C1CCOCC1
IC50 (EZH2 (Homo sapiens)): 3.8 nM
IC50 (Pfeiffer [1]): 21 nM

CCc1c(N(CC)C2CCOCC2)cc2oc(CN3CCN(C)CC3)cc2c1C(=O)NCc1c(OC)cc(C)[nH]c1=O
Stability [2]: Stable
IC50 (EZH2 (Homo sapiens)): 0.1 nM
Stability [3]: Stable
IC50 (Pfeiffer [1]): 8 nM

CCN(c1cc2occc2c(C(=O)NCc2c(C)cc(C)[nH]c2=O)c1C)C1CCOCC1
IC50 (EZH2 (Homo sapiens)): 4 nM
IC50 (Pfeiffer [1]): 240 nM

CCN(c1cc2oc(Cl)cc2c(C(=O)NCc2c(OC)cc(C)[nH]c2=O)c1C)C1CCOCC1
IC50 (EZH2 (Homo sapiens)): 0.4 nM
IC50 (Pfeiffer [1]): 21 nM

CCc1cc(C)[nH]c(=O)c1CNC(=O)c1c(C)c(N(CC)C2CCOCC2)cc2occc12
IC50 (EZH2 (Homo sapiens)): 0.6 nM
IC50 (Pfeiffer [1]): 220 nM

CCN(c1cc2occc2c(C(=O)NCc2c(C(F)(F)F)cc(C)[nH]c2=O)c1C)C1CCOCC1
IC50 (EZH2 (Homo sapiens)): 4.6 nM
IC50 (Pfeiffer [1]): 3300 nM

CCc1c(N(CC)C2CCOCC2)cc2oc(CN3CCOCC3)cc2c1C(=O)NCc1c(OC)cc(C)[nH]c1=O
Stability [2]: Stable
IC50 (EZH2 (Homo sapiens)): 7.8 nM
Stability [3]: Stable
IC50 (Pfeiffer [1]): 3 nM

CCN(c1cc2occc2c(C(=O)NCc2c(OC)cc(C)[nH]c2=O)c1C)C1CCOCC1
IC50 (EZH2 (Homo sapiens)): 4 nM
IC50 (Pfeiffer [1]): 20 nM

CCc1c(N(CC)C2CCOCC2)cc2oc(CN3CCCCC3)cc2c1C(=O)NCc1c(OC)cc(C)[nH]c1=O
Stability [2]: Stable
IC50 (EZH2 (Homo sapiens)): 6.4 nM
Stability [3]: Stable
IC50 (Pfeiffer [1]): 2 nM

CCc1c(N(CC)C2CCOCC2)cc2occc2c1C(=O)NCc1c(OC)cc(C)[nH]c1=O
IC50 (EZH2 (Homo sapiens)): 3.3 nM
IC50 (Pfeiffer [1]): 15 nM

CCN(c1cc2occc2c(C(=O)NCc2ccc(C)[nH]c2=O)c1Cl)C1CCOCC1
IC50 (EZH2 (Homo sapiens)): 6.5 nM
IC50 (Pfeiffer [1]): 150 nM

CCN(c1cc(-c2ccc(CN3CCOCC3)cc2)cc(C(=O)NCc2c(C)cc(C)[nH]c2=O)c1C)C1CCOCC1 [TAZEMETOSTAT]
IC50 (Pfeiffer [1]): 38 nM
Activity (Mus musculus): Non-Toxic
TGI (Pfeiffer [4]): Active

Reference: ChEMBL document CHEMBL4138300 (ACS Med Chem Lett, 2018)
